The nature of data set [1]: Acute toxicity in po dosed CD1 mouse after 7 days. The format is organism-based. The note with it: in vivo. The method in brief:
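Male CD1 mice, 20 ± 2 g, oral dosing at 10 mL/kg as an aqueous solution or suspension in 1% Tween 80 in distilled water. At least 10 animals per dose level, observed for 7 days. Oral LD50 calculated by the Litchfield–Wilcoxon method.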

A further data set relates to Rattus norvegicus. Put plainly: Antiinflammatory activity in po dosed CD1 rat assessed as inhibition of carrageenan-induced paw edema administered 1 hr prior to carrageenan challenge measured after 3 hrs.
Data set [2] has as its system Mus musculus. Put plainly: Analgesic activity in po dosed CD1 mouse assessed as inhibition of acetic acid-induced writhing administered 30 mins prior to acetic acid challenge measured after 15 mins. It counts as functional. A digest of the protocol: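 Male CD1 mice, 20 ± 2 g, randomly grouped and dosed orally at several levels (10 mL/kg, 1% Tween 80 vehicle), with at least two groups of six per dose. After 30 min, 0.6% acetic acid was given ip at 10 mL/kg, and writhes were counted per group over 15 min. ED50 (dose halving writhes) was read graphically, with no SEM computed.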

In data set [3] the test system is Mus musculus. Put plainly: Analgesic activity in po dosed OF1 mouse assessed as dose required to double paw licking reaction time after 30 mins by hot plate test. It counts as functional. The note with it: 0.5 h. A digest of the protocol: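 Male OF1 mice, 20 ± 2 g, given oral doses at several levels in 1% Tween 80 at 10 mL/kg, at least 10 per dose. After 30 min each mouse was placed on a metal plate at 56 °C and paw-licking latency was recorded. ED2 (dose doubling latency) was read graphically, with SEM and Dunnett's t versus controls.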

Each structure is given as a SMILES string. Some results are limits rather than exact numbers.

In data set [1], `O=C(OCCN1CCN(c2ccccc2)CC1)c1ccccc1Nc1cccc(C(F)(F)F)c1` came in with an LD50 at 168 h greater than 2000 mg/kg. Moreover, in the data set with Rattus norvegicus, the ED40 was 100 mg/kg. Also, the median effective dose (ED50) with Mus musculus [2] is 400 mg/kg.
Taken in the same sequence, the figures for `Cc1cccc(Nc2ccccc2C(=O)OCCN2CCN(c3ccccc3)CC2)c1C` were 4000 mg/kg, greater than 50 mg/kg and 90 mg/kg.
The matching figures for `O=C(OCCN1CCN(c2ccccc2)CC1)c1ccccc1Nc1cccc(OC(F)(F)F)c1`: 2000 mg/kg, 150 mg/kg and greater than 400 mg/kg.
In data set [1], `O=C(OCCN1CCN(c2cccc(Cl)c2)CC1)c1ccccc1Nc1cccc(SC(F)(F)F)c1` had a median lethal dose (LD50) at 168 h of 2000 mg/kg. In addition, the ED40 with Rattus norvegicus is greater than 50 mg/kg. The median effective dose (ED50) in the data set with Mus musculus [2] is greater than 400 mg/kg.
For the molecule `O=C(OCCN1CCN(c2cccc(C(F)(F)F)c2)CC1)c1ccccc1Nc1cccc(SC(F)(F)F)c1`, in data set [1], the 50% lethal dose (LD50) at 168 h is greater than 4000 mg/kg. In addition, the ED40 with Rattus norvegicus was greater than 50 mg/kg. Also, in the data set on Mus musculus [2], the ED50 was 300 mg/kg.
In data set [1], `O=C(OCCN1CCN(c2cccc(C(F)(F)F)c2)CC1)c1cccnc1Nc1cccc(SC(F)(F)F)c1` gave a median lethal dose (LD50) at 168 h greater than 4000 mg/kg. The ED40 in the data set with Rattus norvegicus was greater than 50 mg/kg. For the same molecule, the ED50 with Mus musculus [2] worked out at 250 mg/kg.
`O=C(OCCN1CCN(c2cccc(Cl)c2)CC1)c1cccnc1Nc1cccc(SC(F)(F)F)c1` had an LD50 at 168 h in data set [1] greater than 4000 mg/kg. In addition, the ED40 in the data set on Rattus norvegicus is greater than 300 mg/kg. The median effective dose (ED50) in the data set with Mus musculus [2] was found to be 100 mg/kg.
Taken in the same sequence, the figures for `Cc1c(Cl)cccc1Nc1ncccc1C(=O)OCCN1CCN(c2cccc(C(F)(F)F)c2)CC1` were greater than 4000 mg/kg, greater than 100 mg/kg and 200 mg/kg.
For `CC(CN1CCN(c2ccccc2)CC1)OC(=O)c1ccccc1Nc1ccnc2cc(Cl)ccc12` (centres undefined), the ED2 in the data set with Mus musculus [3] was found to be 200 mg/kg. Moreover, in data set [1], the LD50 at 168 h is greater than 2000 mg/kg. For the same molecule, the ED40 in the data set on Rattus norvegicus was 300 mg/kg. Moreover, the ED50 in the data set on Mus musculus [2] was determined as 63 mg/kg.
With `O=C(OCCCN1CCN(c2ccccc2)CC1)c1ccccc1Nc1ccnc2cc(Cl)ccc12`, the ED2 with Mus musculus [3] is 250 mg/kg. In data set [1], this molecule yielded a 50% lethal dose (LD50) at 168 h of 2000 mg/kg. Moreover, the ED40 with Rattus norvegicus is 50 mg/kg. Besides, the ED50 in the data set with Mus musculus [2] was 60 mg/kg.
The matching figures for `Cc1cc(Nc2ccccc2C(=O)OCCN2CCN(c3ccccc3)CC2)c2ccc(Cl)cc2n1`: 300 mg/kg, 4000 mg/kg, greater than 200 mg/kg and 110 mg/kg.
For `COc1ccc(N2CCN(CCOC(=O)c3ccccc3Nc3ccnc4cc(Cl)ccc34)CC2)cc1`, the ED2 in the data set on Mus musculus [3] is greater than 300 mg/kg. Also, the ED40 in the data set on Rattus norvegicus worked out at 45 mg/kg. Moreover, the 50% effective dose (ED50) in the data set with Mus musculus [2] turned out to be 200 mg/kg.
With `Cc1ccc(C)c(N2CCN(CCOC(=O)c3ccccc3Nc3ccnc4cc(Cl)ccc34)CC2)c1`, in the data set with Mus musculus [3], the ED2 came out at 300 mg/kg. For the same molecule, the LD50 at 168 h in data set [1] is 4000 mg/kg. Moreover, the ED40 in the data set with Rattus norvegicus was 120 mg/kg. For the same molecule, the ED50 with Mus musculus [2] stood at 22 mg/kg.
In the case of `Cc1ccc(Cl)cc1N1CCN(CCOC(=O)c2ccccc2Nc2ccnc3cc(Cl)ccc23)CC1`, the ED2 with Mus musculus [3] was greater than 300 mg/kg. The median lethal dose (LD50) at 168 h in data set [1] was greater than 4000 mg/kg. Also, the ED40 in the data set on Rattus norvegicus turned out to be 30 mg/kg. Further, in the data set with Mus musculus [2], the median effective dose (ED50) stood at 15 mg/kg.
The matching figures for `O=C(OCCN1CCN(c2ccc(Cl)cc2)CC1)c1ccccc1Nc1ccnc2cc(Cl)ccc12`: greater than 300 mg/kg, greater than 2000 mg/kg, 100 mg/kg and 80 mg/kg.
`O=C(OCCN1CCN(c2cccc(C(F)(F)F)c2)CC1)c1ccccc1Nc1ccnc2cc(Cl)ccc12`: in the data set with Mus musculus [3], the ED2 turned out to be 150 mg/kg. Besides, the ED40 with Rattus norvegicus was found to be 40 mg/kg. Besides, the ED50 in the data set with Mus musculus [2] amounted to 24 mg/kg.
For `O=C(OCCN1CCN(c2cccc(SC(F)(F)F)c2)CC1)c1ccccc1Nc1ccnc2cc(Cl)ccc12`, in the data set with Mus musculus [3], the ED2 amounted to 200 mg/kg. The molecule also came in with an LD50 at 168 h in data set [1] of 3000 mg/kg. Also, in the data set on Rattus norvegicus, the ED40 stood at 30 mg/kg. In the data set with Mus musculus [2], the 50% effective dose (ED50) stood at 120 mg/kg.
For the molecule `O=C(OCCN1CCN(c2ccccc2)CC1)c1ccccc1Nc1ccnc2cc(C(F)(F)F)ccc12`, in the data set on Mus musculus [3], the ED2 is 300 mg/kg. In addition, the LD50 at 168 h in data set [1] was 2500 mg/kg. Moreover, the ED40 in the data set on Rattus norvegicus came to 40 mg/kg. The ED50 with Mus musculus [2] is 30 mg/kg.
Taken in the same sequence, the figures for `O=C(OCCN1CCN(c2cccc(OC(F)(F)F)c2)CC1)c1ccccc1Nc1ccnc2cc(C(F)(F)F)ccc12` were greater than 300 mg/kg, 3500 mg/kg, 50 mg/kg and 20 mg/kg.
Taken in the same sequence, the figures for `O=C(OCCN1CCN(c2cccc(SC(F)(F)F)c2)CC1)c1ccccc1Nc1ccnc2cc(C(F)(F)F)ccc12` were greater than 300 mg/kg, 3750 mg/kg, 30 mg/kg and 8 mg/kg.
Regarding `Cc1ccc(Cl)cc1N1CCN(CCOC(=O)c2ccccc2Nc2ccnc3cc(C(F)(F)F)ccc23)CC1`, the ED2 with Mus musculus [3] is greater than 300 mg/kg. This molecule yielded an LD50 at 168 h in data set [1] of 3000 mg/kg. Besides, in the data set with Rattus norvegicus, the ED40 is 65 mg/kg. Also, in the data set with Mus musculus [2], the ED50 stood at 20 mg/kg.
Regarding `O=C(OCCN1CCN(c2ccccc2)CC1)c1ccccc1Nc1ccnc2c(C(F)(F)F)cccc12`, the ED2 in the data set on Mus musculus [3] was greater than 300 mg/kg. The 50% lethal dose (LD50) at 168 h in data set [1] stood at 3000 mg/kg. Also, the ED40 in the data set on Rattus norvegicus is 64 mg/kg. Further, the median effective dose (ED50) in the data set with Mus musculus [2] was determined as 35 mg/kg.
As for `O=C(OCCN1CCN(c2cccc(Cl)c2)CC1)c1ccccc1Nc1ccnc2c(C(F)(F)F)cccc12`, in the data set on Mus musculus [3], the ED2 was greater than 300 mg/kg. In data set [1], this molecule showed an LD50 at 168 h greater than 3000 mg/kg. The ED40 in the data set with Rattus norvegicus was 100 mg/kg. Also, in the data set with Mus musculus [2], the ED50 was 18 mg/kg.
The matching figures for `O=C(OCCN1CCN(c2cccc(C(F)(F)F)c2)CC1)c1ccccc1Nc1ccnc2c(C(F)(F)F)cccc12`: 100 mg/kg, greater than 3000 mg/kg, 120 mg/kg and 40 mg/kg.
Taken in the same sequence, the figures for `O=C(OCCN1CCN(c2cccc(SC(F)(F)F)c2)CC1)c1ccccc1Nc1ccnc2c(C(F)(F)F)cccc12` were 200 mg/kg, greater than 3000 mg/kg, greater than 100 mg/kg and 6 mg/kg.
`O=C(OCCN1CCN(c2ccccc2)CC1)c1ccccc1Nc1ccnc2cc(SC(F)(F)F)ccc12`: in the data set on Mus musculus [3], the ED2 came out at 300 mg/kg. In the data set with Rattus norvegicus, the ED40 was 100 mg/kg. Also, in the data set on Mus musculus [2], the ED50 came to 9 mg/kg.
Consider `O=C(OCCN1CCN(c2cccc(SC(F)(F)F)c2)CC1)c1ccccc1Nc1ccnc2cc(SC(F)(F)F)ccc12`, for which the ED2 with Mus musculus [3] came to 200 mg/kg. Further, the ED40 with Rattus norvegicus was determined as 180 mg/kg. In the data set with Mus musculus [2], the ED50 worked out at 60 mg/kg.
Take `O=C(OCCN1CCN(c2ccccc2)CC1)c1ccccc1Nc1ccnc2cc(OC(F)(F)F)ccc12`: the ED2 with Mus musculus [3] stood at 300 mg/kg. This molecule had an LD50 at 168 h in data set [1] of 1300 mg/kg. For the same molecule, in the data set with Rattus norvegicus, the ED40 is 40 mg/kg. In the data set with Mus musculus [2], the ED50 turned out to be 24 mg/kg.
Taken in the same sequence, the figures for `O=C(OCCN1CCN(c2cccc(C(F)(F)F)c2)CC1)c1ccccc1Nc1ccnc2cc(OC(F)(F)F)ccc12` were 150 mg/kg, 1500 mg/kg, 43 mg/kg and 20 mg/kg.
The matching figures for `O=C(OCCN1CCN(c2cccc(OC(F)(F)F)c2)CC1)c1ccccc1Nc1ccnc2cc(OC(F)(F)F)ccc12`: greater than 300 mg/kg, 3500 mg/kg, 75 mg/kg and 70 mg/kg.
`O=C(O)c1ccccc1Nc1ccnc2cc(C(F)(F)F)ccc12`: the ED2 with Mus musculus [3] is greater than 600 mg/kg. This molecule also returned an LD50 at 168 h in data set [1] of 1000 mg/kg. Also, the ED50 in the data set with Mus musculus [2] worked out at 18 mg/kg.
Turning to `O=C(OCC(O)CO)c1ccccc1Nc1ccnc2cc(Cl)ccc12` (centres undefined) [GLAFENINE], the ED2 in the data set on Mus musculus [3] is greater than 600 mg/kg. Moreover, in the data set with Rattus norvegicus, the ED40 came to 30 mg/kg. Also, in the data set with Mus musculus [2], the ED50 is 56 mg/kg.
